Out of some 5,600 compounds screened, about 1,200 (21%) were called active. About 3% were inconclusive and are not listed. Only a sample is shown. A number with no mark means an inactive call.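 The calls were made as follows: active = mean inhibition above about 95%, with at least 55% of replicates also reaching it (limit read from the data); inconclusive = meets just one of the two conditions; inactive = meets neither condition.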

The nature of the experiment: Trypanosoma cruzi growth blockers in host fibroblasts – NIH3T3 host cells, beta-gal parasites, cherry-pick, set 2, confirmation (AID 651740).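 Also: plate controls were neutral control median for no effect and positive control median for full effect.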 Conditions: T. cruzi beta-gal in NIH3T3, GalScreen luminescence, 90 h; at 2.09 µM; active compounds read high. A digest of the protocol:
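Test system: beta-gal T. cruzi in mouse NIH/3T3 fibroblasts. Quantity: 5,000 host cells per well. Buffer or medium: DMEM plus 2% fetal bovine serum, 1% PSG. Reagent: 5000 trypomastigotes per well. Timing: 3 h host cell attachment, then ≥90 h compound-parasite co-culture, 60 min GalScreen. Technique: luminescence, GalScreen.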
What is called inhibition is the relative decrease from the control value, in per cent. With `C[C@@H]1CN([C@H](C)CO)C(=O)c2cc(NS(=O)(=O)c3ccc(Cl)cc3)ccc2O[C@@H](C)CCCCO[C@H]1CN(C)Cc1ccccc1`, the inhibition is 94.6%.
As for `N#C[C@H]1[C@@H](c2ccc(C3=CCCCC3)cc2)[C@@H](CO)N1C(=O)NC1CCCCC1`, the figure is 59.4%.
For the compound `C[C@@H]1CN([C@H](C)CO)C(=O)c2cc(NC(=O)Nc3ccc(F)cc3)ccc2O[C@@H](C)CCCCO[C@@H]1CN(C)CC1CCCCC1`, the inhibition is 104% (active).
The same measure for `C[C@@H]1CN([C@@H](C)CO)C(=O)c2cc(NC(=O)C3CCCCC3)ccc2O[C@@H](C)CCCCO[C@H]1CN(C)Cc1ccncc1`: 78%; for `C[C@H](CO)N1C[C@H](C)[C@@H](CN(C)C(=O)C2CCCCC2)Oc2cc(-c3ccccc3)ccc2S1(=O)=O`: 68.2%.
As for `CN(C)C(=O)c1ccc(-c2ccc([C@H]3[C@@H](CO)N4CCCCN(CC5CC5)C[C@H]34)cc2)cc1`, the figure is 60.8%.
With `COc1ccc(C#Cc2ccc([C@@H]3[C@@H](CO)N4CCCCN(C(=O)c5ccncc5)C[C@@H]34)cc2)cc1`, the inhibition was 30%.
As for `C[C@H](CO)N1C[C@H](C)[C@H](CN(C)C(=O)Nc2cccc3ccccc23)Oc2ncc(C#Cc3ccccc3)cc2C1=O`, the figure is 59.1%; as for `C[C@@H]1CN([C@@H](C)CO)C(=O)Cc2cc(NC(=O)C3CCCCC3)ccc2O[C@@H]1CN(C)Cc1ccc(C(=O)Nc2ccccc2N)cc1`, 83.7%.
On to `O=C(C1CC1)N1CCCCN2[C@H](CO)[C@H](c3ccc(-c4cccc(F)c4)cc3)[C@H]2C1`, for which the inhibition was 67%.
For the compound `CN1C(=O)c2cc(NC(=O)c3cnccn3)ccc2OC[C@@H]2O[C@@H](CC(=O)N[C@H]3CCN(Cc4ccccc4)C3)CC[C@H]21`, the inhibition is 32.2%.
Turning to `Cc1ccc(S(=O)(=O)Nc2ccc3c(c2)C(=O)N([C@@H](C)CO)C[C@@H](C)[C@H](CN(C)C(=O)Nc2cccc4ccccc24)OCCCC[C@H](C)O3)cc1`, the inhibition is 66.1%.
`CC(=O)NC[C@@H]1[C@@H](c2ccc(-c3ccccc3F)cc2)[C@@H](CO)N1C(=O)C1CC1`: the inhibition was 14.2%.
`CCCC#Cc1ccc2c(c1)O[C@@H](CN(C)C(=O)c1ccccc1F)[C@H](C)CN([C@H](C)CO)S2(=O)=O`: the inhibition is 19.4%.
Turning to `C[C@@H]1CCCCO[C@H](CN(C)C(=O)CCC(F)(F)F)[C@H](C)CN([C@H](C)CO)C(=O)c2cc(NS(C)(=O)=O)ccc2O1`, the inhibition was 7.29%.
As for `CCCN(C)C[C@@H]1Oc2cc(C#Cc3ccc(F)cc3)ccc2S(=O)(=O)N([C@H](C)CO)C[C@H]1C`, the figure is 68.9%; as for `COc1ccc(NC(=O)Nc2ccc3c(c2)C(=O)N([C@H](C)CO)C[C@@H](C)[C@H](CN(C)Cc2ccc(Cl)c(Cl)c2)OCCCC[C@@H](C)O3)cc1`, 114% (active).
`C[C@@H]1CN([C@@H](C)CO)C(=O)CCCn2cc(nn2)CO[C@@H]1CN(C)S(=O)(=O)c1ccccc1F`: the inhibition is 34.3%.
As for `CC(C)CC#Cc1ccc2c(c1)O[C@H](CN(C)S(=O)(=O)c1cccc(F)c1)[C@@H](C)CN([C@@H](C)CO)S2(=O)=O`, the figure is 110% (active).
The same measure for `C[C@@H]1CN([C@@H](C)CO)S(=O)(=O)c2ccc(C#Cc3ccccc3)cc2O[C@@H]1CN(C)C(=O)Nc1ccccc1`: 99.8% (active).
Regarding `COc1cccc(C#Cc2ccc([C@@H]3[C@H](C#N)N[C@H]3CO)cc2)c1`, the inhibition was 97.1% (active).
In the case of `C[C@@H]1CN([C@@H](C)CO)C(=O)c2cc(NC(=O)Nc3cccc4ccccc34)ccc2O[C@H]1CN(C)Cc1ccc(Cl)c(Cl)c1`, the inhibition is 102% (active).
With `CC(=O)N1CC[C@@H]2[C@H](CO)Nc3ccc(C#Cc4ccccc4F)cc3[C@@H]21`, the inhibition is 14.9%.
The same measure for `CCCC#Cc1ccc2c(c1)O[C@H](CN(C)C(=O)CC)[C@@H](C)CN([C@H](C)CO)S2(=O)=O`: 38.5%; for `C[C@@H]1CN([C@H](C)CO)S(=O)(=O)c2ccc(C#CC3CCCC3)cc2O[C@@H]1CN(C)C(=O)Cc1ccncc1`: 66.3%.
The same measure for `C[C@H]1CN([C@@H](C)CO)S(=O)(=O)c2ccc(C#CC3CCCC3)cc2O[C@@H]1CN(C)C(=O)c1cccc(F)c1`: 100% (active); for `C[C@H](CO)N1C[C@H](C)[C@@H](CN(C)Cc2ccc(-c3ccccc3)cc2)Oc2ccc(NC(=O)CCC(F)(F)F)cc2CC1=O`: 89.8%; for `CCCC#Cc1ccc([C@@H]2[C@@H](C#N)N(C(=O)C3CCCC3)[C@@H]2CO)cc1`: 73.2%.
As for `C[C@@H]1CN([C@H](C)CO)C(=O)c2cc(NS(=O)(=O)c3cccs3)ccc2O[C@@H](C)CCCCO[C@@H]1CN(C)S(=O)(=O)c1ccc(Cl)cc1`, the figure is 63.6%.
As for `C[C@@H]1CCCCO[C@@H](CN(C)Cc2ccc3c(c2)OCO3)[C@@H](C)CN([C@@H](C)CO)C(=O)c2cc(NC(=O)Nc3ccccc3)ccc2O1`, the inhibition was 84.4%.
`COc1ccc(S(=O)(=O)Nc2ccc3c(c2)C(=O)N([C@H](C)CO)C[C@@H](C)[C@@H](CN(C)CC2CCCCC2)OCCCC[C@@H](C)O3)cc1`: the inhibition is 105% (active).
Consider `O=C(CN1CCOCC1)N1CCCCN2[C@@H](CO)[C@H](c3ccc(/C=C/c4ccccc4)cc3)[C@@H]2C1`, for which the inhibition is 25.9%.
In the case of `C[C@@H]1CN([C@@H](C)CO)C(=O)c2cc(NC(=O)Cc3ccccc3)ccc2O[C@@H]1CN(C)Cc1ccc(Oc2ccccc2)cc1`, the inhibition was 94.9%.
On to `O=S(=O)(c1ccccc1)N1CC[C@@H]2[C@@H](CO)Nc3ccc(C#Cc4cccc(F)c4)cc3[C@@H]21`, for which the inhibition was 101% (active).
With `COc1cccc(S(=O)(=O)N2CCCCN3[C@H](CO)[C@H](c4ccc(-c5ccncc5)cc4)[C@H]3C2)c1`, the inhibition was 100% (active).
The same measure for `O=C(c1ccc(F)cc1)N1CCCCN2[C@H](C1)[C@@H](c1ccc(C#CC3(O)CCCC3)cc1)[C@@H]2CO`: 2.53%; for `C[C@@H]1CN([C@@H](C)CO)C(=O)c2cc(NC(=O)Nc3cccc4ccccc34)ccc2O[C@@H](C)CCCCO[C@H]1CN(C)Cc1ccccc1`: 94.8%; for `Cc1ccc(S(=O)(=O)N2C[C@@H](O)COC[C@@H]3O[C@H](CC(=O)NCc4ccc(Cl)c(Cl)c4)CC[C@H]32)cc1`: 50.2%.
Consider `C[C@H](CO)N1C[C@H](C)[C@@H](CN(C)S(=O)(=O)c2cccc(F)c2)OCc2ccccc2-c2c(n(C)c3ccccc23)C1=O`, for which the inhibition was 91.4%.
As for `CCCC#Cc1ccc([C@H]2[C@H](CO)N3CCCCN(C(=O)c4ccc5c(c4)OCO5)C[C@@H]23)cc1`, the figure is 42.1%.
As for `Cc1noc(C)c1S(=O)(=O)Nc1ccc2c(c1)C(=O)N([C@@H](C)CO)C[C@@H](C)[C@H](CN(C)S(=O)(=O)c1ccc(Cl)cc1)OCCCC[C@H](C)O2`, the inhibition was 62.5%.
As for `CC(C)NC(=O)N(C)C[C@H]1OCc2cn(nn2)CCCC(=O)N([C@@H](C)CO)C[C@H]1C`, the figure is -10.9%.
The same measure for `O=C(C1CCC1)N1CCCCN2[C@H](CO)[C@H](c3ccc(-c4cccc(F)c4)cc3)[C@@H]2C1`: 62%; for `C[C@H]1CN([C@@H](C)CO)S(=O)(=O)c2ccc(C#CC3CCCC3)cc2O[C@H]1CN(C)C(=O)Cc1ccncc1`: 79.4%.
The same measure for `C[C@H](CO)N1C[C@H](C)[C@@H](CN(C)Cc2ccncc2)Oc2cc(Br)ccc2S1(=O)=O`: 92.7%.
Consider `C[C@@H]1CN([C@@H](C)CO)S(=O)(=O)c2ccc(C#CCC3CCCC3)cc2O[C@H]1CN(C)C(=O)CC1CC1`, for which the inhibition is 64.9%.
As for `OC[C@@H]1[C@H](c2ccc(C#CC3(O)CCCC3)cc2)[C@H]2CN(Cc3cncnc3)CCCCN12`, the figure is 79.8%.
In the case of `OC[C@@H]1[C@H](c2ccc(C#Cc3ccccc3)cc2)[C@@H]2CN(Cc3cncnc3)CCCCN12`, the inhibition was 90.4%.
As for `O=C(C[C@H]1CC[C@@H]2[C@H](COC[C@H](O)CN2Cc2ccc(Oc3ccccc3)cc2)O1)N1CCN(c2ccccc2)CC1`, the figure is 21.7%; as for `C[C@H]1CN([C@@H](C)CO)C(=O)CCCn2cc(nn2)CO[C@H]1CN(C)C(=O)c1ccccc1`, -12.4%.
As for `C[C@@H]1CCCCO[C@H](CN(C)C(=O)NC2CCCCC2)[C@H](C)CN([C@H](C)CO)C(=O)c2cc(NC(=O)Nc3ccc(F)cc3)ccc2O1`, the figure is 105% (active); as for `CNC[C@H]1OCCCC[C@H](C)Oc2ccc(NC(=O)Nc3c(C)noc3C)cc2C(=O)N([C@H](C)CO)C[C@H]1C`, 2.68%.
As for `C[C@H]1CCCCO[C@@H](CN(C)S(=O)(=O)c2cccs2)[C@@H](C)CN([C@@H](C)CO)C(=O)c2cc(NS(=O)(=O)c3ccc(Cl)cc3)ccc2O1`, the figure is 71%.
With `C[C@@H]1CCCCO[C@H](CN(C)Cc2ccccc2)[C@@H](C)CN([C@@H](C)CO)C(=O)c2cc(NC(=O)Nc3ccc(F)cc3)ccc2O1`, the inhibition is 103% (active).
As for `COc1cccc(S(=O)(=O)N2C[C@@H](O)COC[C@@H]3O[C@H](CC(=O)Nc4ccccc4)CC[C@H]32)c1`, the inhibition was 1.83%.

The record behind these values is PubChem BioAssay AID651740 (Broad Institute, 2012).
